Starred links: 1 amine or outer side, 2 acyl side, 3 side chain; linkers in the order of their positions; H or OH if unused. Positions of bridges follow the written chain, without caps; N, C: chain ends. Non-standard residues stand in square brackets, D forms with d. Residues, ends and D or L forms follow the SMILES beside them. Chains are numbered I, II in the order given. Actinocin(1to9) = Cc1c2oc3c(C)ccc(C(=O)[*:2])c3nc-2c(C(=O)[*:1])c(N)c1=O; NMeV = CN[C@H](C(=O)O)C(C)C; Sar = CNCC(=O)O
Legend:
[1] = system: CCRF-CEM; assay: Concentration required to inhibit 50% of cell growth on CEM lymphocytes.; type: functional, cell-based; conditions: Homo sapiens
Procedure, shortened: (§1)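 Murine P388 D1 and L1210 leukemia cells and human Molt 4/C8 and CEM T-lymphocytes were tested. IC50 is the concentration inhibiting 50% of growth.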

[2] = system: MOLT-4; assay: Concentration required to inhibit 50% of cell growth on human Molt 4/C8 cells.; type: functional, cell-based; procedure, shortened: as §1
[3] = system: L1210; assay: Concentration required to inhibit 50% of cell growth on murine L1210 cells.; type: functional, cell-based; conditions: Mus musculus; procedure, shortened: as §1
[4] = system: P388; assay: Concentration required to inhibit 50% of cell growth on murine P388 D1 cells.; type: functional, cell-based; conditions: Mus musculus
[5] = species: Homo sapiens; assay: Inhibition of RNA synthesis was evaluated on human Jurkat T-cells after 8 hours.; type: functional; parameters: concentration or dose not given beside the values
[6] = species: Homo sapiens; assay: Inhibition of protein synthesis was evaluated on human Jurkat T-cells after 8 hours.; type: functional; parameters: concentration or dose not given beside the values
[7] = species: Homo sapiens; assay: (§2) Inhibitory concentration was evaluated on human Jurkat T-cells after their exposure for 48 hours; type: functional, cell-based
Procedure, shortened: (§3)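 Human Jurkat T cells exposed to compounds for 48 h. Viability scored by nigrosin dye exclusion, used in place of trypan blue. IC50 and IC80 taken from the resulting viability data.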

[8] = species: Homo sapiens; assay: as §2; type: functional; procedure, shortened: as §3
[9] = species: Homo sapiens; assay: Apoptotic index calculated using human Jurkat T cells; type: functional
Procedure, shortened: (§4)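 Jurkat T cells exposed at concentrations giving IC80 (IC80 determined after 48 h exposure). Nuclei stained with ethidium bromide (0.1% w/v) plus acridine orange (0.1% w/v). Apoptotic index = (cells with apoptotic nuclei / cells counted) × 100.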

[10] = system: Colon carcinoma cell; assay: Mean graph mid point was measured on colon cancer cells.; type: functional, Homo sapiens
Procedure, shortened: (§5)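 Human tumor panel of about 55 lines: leukemia, melanoma, non-small-cell lung, colon, CNS, ovarian, renal, prostate and breast. Compounds generally tested from 10^-4 to 10^-8 M, noting 50% growth inhibition for each line. Mean graph midpoints taken for all lines, leukemic lines and colon lines. Duplicate or triplicate runs were averaged.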

[11] = system: Tumor cancer cell line; assay: Mean graph mid point was measured on all cell lines.; type: functional, Homo sapiens; procedure, shortened: as §5
[12] = system: leukaemia cell line; assay: Mean graph mid point was measured on leukemic cells.; type: functional, Homo sapiens; procedure, shortened: as §5
[13] = Selectivity index is the ratio of MG MID value for all cell lines to that of colon cancer cells; type: functional
[14] = Selectivity index is the ratio of MG MID value for all cell lines to that of leukemic cells; type: functional
[15] = species: Homo sapiens; assay: Apoptotic index was evaluated on human Jurkat T-cells after 24 hours.(Using 80% inhibitory concentration); type: functional; procedure, shortened: as §4
[16] = system: Mus musculus; assay: Ip score was calculated by implanting different tumor cell lines in hollow fibres in mice by the intraperitoneal route (Net cell kill was not observed).; type: functional
[17] = system: Mus musculus; assay: sc score was calculated by implanting different tumor cell lines in hollow fibres in mice by the subcutaneously route (Net cell kill was not observed).; type: functional
[18] = system: Mus musculus; assay: Ip score was calculated by implanting different tumor cell lines in hollow fibres in mice by the intraperitoneal route (Net cell kill was not observed); type: functional
[19] = system: Mus musculus; assay: Sc score was calculated by implanting different tumor cell lines in hollow fibres in mice by the subcutaneously route (Net cell kill was not observed); type: functional

Compound | IC50 [1] | IC50 [2] | IC50 [3] | IC50 [4] | MG MID [10] | MG MID [11] | MG MID [12] | also measured
COc1ccc(C(=O)Oc2ccc(/C=C3\CCCC(CN(C)C)C3=O)cc2)cc1 (stereo unspecified) | 5.07 µM | 2.36 µM | 2.87 µM | 0.332 µM | – | – | – | –
COc1ccc(/C=C/C(=O)Oc2ccc(/C=C3\CCCC(CN(C)C)C3=O)cc2)cc1 (stereo unspecified) | – | – | – | 2.41 µM | – | – | – | –
Cc1ccc(/C=C/C(=O)Oc2ccc(/C=C3\CCCC(CN(C)C)C3=O)cc2)cc1 (stereo unspecified) | 7.02 µM | 3.39 µM | 2.43 µM | 1.29 µM | – | – | – | –
CN(C)CC1CCC/C(=C\c2ccc(OC(=O)/C=C/c3ccc(Br)cc3)cc2)C1=O.Cl (stereo unspecified) | 4.44 µM | 3.06 µM | 1.78 µM | 4.03 µM | – | – | – | Inhibition [5]: 84.5%; Inhibition [6]: 46.6%; IC50 [7]: 4.47 µM; IC80 [8]: 7.63 µM; Apoptotic index [9]: 59.2
CN(C)CC1CCC/C(=C\c2ccc(OC(=O)/C=C/c3ccc(F)cc3)cc2)C1=O (stereo unspecified) | 6 µM | 3.78 µM | 1.84 µM | 4.55 µM | – | – | – | –
CN(C)CC1CCC/C(=C\c2ccc(OC(=O)c3ccccc3)cc2)C1=O (stereo unspecified) | 29.4 µM | 24.1 µM | 23.4 µM | 0.18 µM | – | – | – | –
O=C(CCc1ccccc1)Oc1ccc(/C=C2\CCCCC2=O)cc1 | 34.4 µM | 31.1 µM | 52.4 µM | 21.9 µM | – | – | – | –
Cc1ccc(/C=C/C(=O)Oc2ccc(/C=C3\CCCCC3=O)cc2)cc1 | 230 µM | 156 µM | 202 µM | > 50 µM | – | – | – | –
O=C(/C=C/c1ccccc1)Oc1ccc(/C=C2\CCCCC2=O)cc1 | 26 µM | 30.7 µM | 30.7 µM | 20.3 µM | 29.1 µM | 36.3 µM | 8.32 µM | SI [13]: 1.3; SI [14]: 4.4
O=C(/C=C/c1ccc(Br)cc1)Oc1ccc(/C=C2\CCCCC2=O)cc1 | 131 µM | 180 µM | 127 µM | > 50 µM | – | – | – | Apoptotic index [15]: 23.3; Inhibition [5]: 77.5%; Inhibition [6]: 69.1%; IC50 [7]: 19.8 µM; IC80 [8]: 31.7 µM; Apoptotic index [9]: 23.3
COc1ccc(/C=C/C(=O)Oc2ccc(/C=C3\CCCCC3=O)cc2)cc1 | 8.78 µM | 2.06 µM | 10.2 µM | 9.03 µM | 25.4 µM | 49.7 µM | 9.36 µM | SI [13]: 2; SI [14]: 5.3
O=C1CCCC/C1=C\c1ccc(OC(=O)c2ccccc2)cc1 | – | – | – | > 50 µM | – | – | – | –
O=C1CCCC/C1=C\c1ccc(OC(=O)c2ccc(Cl)cc2)cc1 | 41 µM | 38 µM | 3.33 µM | 25.5 µM | – | – | – | –
O=C(/C=C/c1ccc(Cl)c(Cl)c1)Oc1ccc(/C=C2\CCCCC2=O)cc1 | 63.8 µM | 47.3 µM | 64.8 µM | > 50 µM | 100 µM | 91.2 µM | 53 µM | SI [13]: 0.9; SI [14]: 1.7
Cc1ccc(C(=O)Oc2ccc(/C=C3\CCCCC3=O)cc2)cc1 | 22.7 µM | 25.6 µM | 44.8 µM | > 50 µM | – | – | – | –
COc1ccc(C(=O)Oc2ccc(/C=C3\CCCCC3=O)cc2)cc1 | 36.1 µM | 34 µM | 43.4 µM | > 50 µM | – | – | – | –
CN(C)CC1CCC/C(=C\c2ccc(OC(=O)c3ccc(Cl)cc3)cc2)C1=O.Cl (stereo unspecified) | 6.15 µM | 5.11 µM | 5.61 µM | 0.425 µM | 1.21 µM | 1.66 µM | 0.307 µM | Ip score [16]: 2; Inhibition [5]: 88.4%; Inhibition [6]: 62%; IC50 [7]: 3.5 µM; IC80 [8]: 5.6 µM; SI [13]: 1.4; SI [14]: 5.4; Subcut score [17]: 10; Apoptotic index [9]: 73.3
CN(C)CC1CCC/C(=C\c2ccc(OC(=O)/C=C/c3ccc(Cl)cc3)cc2)C1=O.Cl (stereo unspecified) | 3.56 µM | 2.65 µM | 1.74 µM | 1.61 µM | 2.3 µM | 3.58 µM | 0.864 µM | Ip score [18]: 0; Inhibition [5]: 78%; Inhibition [6]: 37%; IC50 [7]: 2.53 µM; IC80 [8]: 4.04 µM; SI [13]: 1.6; SI [14]: 4.1; Subcut score [19]: 6; Apoptotic index [9]: 87
O=C(/C=C/c1ccc(Cl)cc1)Oc1ccc(/C=C2\CCCCC2=O)cc1 | 63.4 µM | 78.6 µM | 64.3 µM | > 50 µM | 81 µM | 91.2 µM | 60.5 µM | SI [13]: 1.1; SI [14]: 1.5
O=C(/C=C/c1ccc(F)cc1)Oc1ccc(/C=C2\CCCCC2=O)cc1 | 14.4 µM | 26.6 µM | 30.9 µM | > 50 µM | – | – | – | –
N[C@@H](Cc1ccc(N(CCCl)CCCl)cc1)C(=O)O | – | – | – | – | 44.6 µM | 23.5 µM | 4.65 µM | Inhibition [5]: 85.1%; Inhibition [6]: 17.3%; IC50 [7]: 2.2 µM
C[C@@H]1C[C@@H]([C@H](O)CC2CC(=O)NC(=O)C2)C(=O)[C@@H](C)C1 [CYCLOHEXIMIDE] | – | – | – | – | – | – | – | Inhibition [5]: 93.3%; Inhibition [6]: 71.9%; IC50 [7]: 0.93 µM; Apoptotic index [9]: 38.3
Cc1c2oc3c(C)ccc(C(=O)N[C@@H]4C(=O)N[C@H](C(C)C)C(=O)N5CCC[C@H]5C(=O)N(C)CC(=O)N(C)[C@@H](C(C)C)C(=O)O[C@@H]4C)c3nc-2c(C(=O)N[C@@H]2C(=O)N[C@H](C(C)C)C(=O)N3CCC[C@H]3C(=O)N(C)CC(=O)N(C)[C@@H](C(C)C)C(=O)O[C@@H]2C)c(N)c1=O [DACTINOMYCIN] (I: T[dV]P[Sar][NMeV] / II: T[dV]P[Sar][NMeV]; ester I:1-I:C, II:1-II:C; linker I:N-II:N via Actinocin(1to9)) | – | – | – | – | – | – | – | Inhibition [5]: 90.5%; Inhibition [6]: 49.2%; IC50 [7]: 0.0045 µM; IC80 [8]: 0.0072 µM; Apoptotic index [9]: 35.5
O=c1[nH]cc(F)c(=O)[nH]1 [FLUOROURACIL] | 8.9 µM | 23 µM | 0.28 µM | 0.49 µM | 7.9 µM | 32.6 µM | 27.6 µM | –
C=C1C(=O)O[C@@H]2C[C@@H](C)[C@@H]3C=CC(=O)[C@@]3(C)[C@@H](O)[C@H]12 [HELENALIN] | – | – | – | – | 1.42 µM | 1.45 µM | 0.62 µM | SI [13]: 1; SI [14]: 2.3
